Bioassay records as filed in PubChem.
IMP-1 inh = blocks Pseudomonas aeruginosa IMP-1 metallo-beta-lactamase. purified IMP-1, nitrocefin hydrolysis, epi-absorbance fluorescence. inhibition, % at 5.6 µM. hit rate 0.45% among 290,000. AID 1556;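 active = inhibition above the mean plus 3 SD of all compounds in the same screening run, cut at about 4.5% in these data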;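 also: 0% = IMP-1 with DMSO and 100% = DMSO wells lacking enzyme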
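System: Purified recombinant IMP-1 metallo-beta-lactamase enzyme | Measured by: Fluorescence quenching readout, ex 480/em 530 nm | Replication: Singlicate | Incubation: 15 min preincubation plus 25 min reaction at 25 °C | Evaluation: Percent inhibition from optical density relative to buffer-blank wells | Benchmarks: DMSO with and without IMP-1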
PHOSPHO1 inh = blocks human PHOSPHO1 phosphatase activity | recombinant PHOSPHO1, absorbance phosphatase assay | inhibition, % at 13.3 µM | hit rate 1.1% among 290,000 | AID 1565; in the data active = inhibition above about 60%
Target sequence (Q8TCT1 whole entry, looked up): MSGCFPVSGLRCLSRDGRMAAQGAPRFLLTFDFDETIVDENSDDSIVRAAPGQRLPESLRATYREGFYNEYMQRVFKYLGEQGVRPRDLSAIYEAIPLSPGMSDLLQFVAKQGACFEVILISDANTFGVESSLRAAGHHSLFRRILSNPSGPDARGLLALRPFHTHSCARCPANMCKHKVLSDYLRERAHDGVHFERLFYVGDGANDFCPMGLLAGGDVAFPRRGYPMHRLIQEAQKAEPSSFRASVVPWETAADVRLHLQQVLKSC
Yeast superoxide = yeast age-related superoxide inhibition as caloric restriction mimetic; S. cerevisiae aged cells, superoxide DHE fluorescence; stronger effect = lower value; superoxide response (% of plate mean), % at 10 µM; hit rate 0.18% among 330,000; AID 2690;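 active = superoxide response under a set limit, about three screen SD below normal, cut at about 65% in these data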;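 also: yeast aged for seven days with compound at 30 °C before DHE staining; 100% = average MFI of all compound-treated wells on the plate with controls excluded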
PvdQ acylase = blocks Pseudomonas aeruginosa PvdQ acylase activity; inhibition, % at 10 µM; hit rate 0.063% among 340,000; purified PvdQ acylase, fluorescence plate reader; in the data active = inhibition above about 30%, passing the limit was not always enough;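 also: 0% = vehicle neutral wells and 100% = reference inhibitor wells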
VIM-2 inhibitor = inhibitors of Pseudomonas aeruginosa VIM-2 metallo-beta-lactamase; purified VIM-2, nitrocefin hydrolysis, epi-absorbance fluorescence; inhibition, % at 5.6 µM; hit rate 0.89% among 290,000; AID 1527;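 active = inhibition above the mean of all tested compounds plus 3 SD, cutoff set per screening run, cut at about 7.5% in these data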;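 also: red hydrolysis product quenches plate fluorescence so inhibitors raise well fluorescence; 0% = enzyme with DMSO and 100% = DMSO without enzyme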
Starred values were filed as active, the others as inactive; · = no result shown. Hits are enriched below; roughly 2.2% of the tested compounds scored in any of these assays.

SMILES	IMP-1 inh	PHOSPHO1 inh	Yeast superoxide	PvdQ acylase	VIM-2 inhibitor
Cc1c(OC(C)C(=O)NCCCN2CCOCC2)ccc2c3c(c(=O)oc12)CCCC3 (stereo not drawn)	-1	7	97	1	11*
CCOC(=O)C1=C(CSc2nc(CC)c(C)cc2C#N)OC(N)=C(C#N)C1c1ccccc1 (stereo not drawn)	0	89*	104	5	-1
Cc1cc(C(=O)NC(C)C2CCCO2)no1 (stereo not drawn)	-2	60*	111	-2	-2
COCc1c(C(=O)OCC(=O)NCCc2ccc(S(N)(=O)=O)cc2)oc2ccccc12	·	·	65*	-3	·
Cc1nc2sc(C(c3ccco3)N3CCC(C)CC3)c(O)n2n1 (stereo not drawn)	-3	-5	86	-6	-4
COCCCn1c(C(=O)N2CCOCC2)cc2c(=O)n3ccccc3nc21	42*	23	86	0	0
C=CC[C@@H](CC(=O)N[C@H](CO)Cc1ccccc1)C(=O)NC[C@H](OC(=O)[C@@H](CC=C)Cc1ccc(F)cc1)c1ccccc1	·	·	109	0	·
CCOC(=O)c1c(SCCN2CCCCC2)n(-c2ccccc2)c(=S)n(-c2ccccc2)c1=O	·	·	·	-14	·
CSc1nnc(-c2ccc(NC(N)=S)cc2)o1	4.6*	51	98	-16	1
Cc1cc(C)c2nc3s/c(=C/c4ccccc4)c(=O)n3c2c1	-2	93*	·	·	0
O=C(COc1ccc2c3c(c(=O)oc2c1)CCCC3)NCc1cccnc1	-2	6	101	-7	9.2*
CC(=O)OCCCN1C(=O)c2cccc3cc(Br)cc(c23)C1=O	0	20	102	·	12*
CCOC(=O)CSc1nc2c(c(=O)[nH]c(=O)n2C)n1CCc1ccccc1	-3	-14	107	-17	-1
CCCCCC(O)CCC(=O)NNC1=CC(=O)CC(C)(C)C1 (stereo not drawn)	-3	8	98	-5	-3
COc1ccc(-c2nc3scc(-c4ccc(OC)c(OC)c4)c3c(=O)o2)cc1	5.0*	-4	91	-6	0
COc1ccc(C(=O)NC2CC2)cc1OC1CCN(Cc2ccc(F)cc2Cl)CC1	-2	-1	88	1	-1
Cc1cc(C)cc(C(=O)Nc2c3c(nn2C(C)(C)C)CS(=O)(=O)C3)c1	-5	34	103	-4	-6
COc1ccc(-n2c(C)cc(C(=O)CSc3nn4c(=O)c(C(C)(C)C)nnc4s3)c2C)cc1	0	94*	123	-5	-1
O=C(O)C1=C(C(=O)Nc2cc(C(F)(F)F)ccc2Cl)CCCC1	9.9*	32	103	-25	4
CC(C)(C)NC(=O)CSc1nc2ccccc2n1-c1ccccc1	-5	62*	127	-11	-2
CN(C(=O)COC(=O)c1ccc2c(c1)OCCO2)C1CCCCC1	·	·	·	-13	·
CSc1sc2ccccc2[n+]1CCCS(=O)(=O)[O-]	2	89*	114	23	2
C=CCN1C(=O)C2(NNc3ccccc3O2)c2ccccc21 (stereo not drawn)	-3	87*	92	8	-1
CCCCNC(=O)c1sc(=S)n(-c2ccccc2OC)c1N	1	69*	95	-11	2
Cc1cc(C)cc(NC(=O)CCc2c(C)nn(-c3ccc(N4CCOCC4)nn3)c2C)c1	-2	17	142	-7	-2
SMILES	IMP-1 inh	PHOSPHO1 inh	Yeast superoxide	PvdQ acylase	VIM-2 inhibitor
Cc1ccsc1/C=C/c1ccc2cccc(O)c2n1	2	86*	104	6	-4
Cc1cc(=O)oc2cc(Oc3ccc([N+](=O)[O-])cc3[N+](=O)[O-])ccc12	-2	-21	105	-13	1
O=C1c2ccc(-c3ccc4c(c3)C(=O)N(CCO)C4=O)cc2C(=O)N1CCO	-2	25	98	4	-1
CC(=O)Nc1cccc(C(=O)OCC(=O)N2CCC(c3ccccc3)=N2)c1	·	·	113	-11	·
CC(=O)Nc1nc2ccc(-c3nc4ccccc4o3)cc2s1	-3	-3	98	-9	-2
N=c1c(C(=O)NC2CCCCC2)cc2c(=O)n3ccccc3nc2n1Cc1ccc(F)cc1	0	32	105	-10	9.9*
Cc1ccnc(NC(=O)c2cc3c(=O)oc4ccc(C)cc4c3s2)c1	-6	-6	106	-8	-2
O=C(CCn1cnc(-c2ccccc2)c1-c1ccccc1)N/N=C/c1ccccc1O	0	-3	94	-5	-2
O=C(O)CCN1C(=O)/C(=C/c2ccc(-c3nc4ccccc4s3)o2)SC1=S	0	101*	113	10	0
Cc1c(NC(=S)N/N=C/c2cccc(O)c2)c(=O)n(-c2ccccc2)n1C	-2	28	86	2	10*
CN1CCN(c2nnc(-c3ccc(Cl)cc3)c3ccccc23)CC1	-2	16	100	-14	10*
C[N+]1=C2CCCCCN2C(O)(c2ccccc2)C1 (stereo not drawn)	-2	86*	108	-14	1
COC(=O)c1sc(=S)n(-c2ccccc2OC)c1N	-3	-122	106	-12	-2
CCOc1ccccc1NC(=O)C1CCN(c2ccc(S(=O)(=O)N3CCCC3)cc2)CC1	1	78*	102	7	2
COc1cccc(NC(=O)C2CCN(C(=O)NC3CCCCC3)CC2)c1	-2	63*	91	-9	-2
NC(=O)c1nnsc1-c1ccco1	·	·	·	-7	·
O=C(CCNC(=O)c1ccccc1)Nc1ccc(Cl)c(S(=O)(=O)N2CCCCC2)c1	·	·	89	-3	·
CN(C)c1ccc(NC(=O)c2ccc(COc3cccc(Cl)c3)o2)cc1	-2	92*	101	0	-3
CN(c1ncnc(N)c1[N+](=O)[O-])C1CCCCC1	-1	17	87	38*	-1
CCN(CC)c1ccc(-c2nc3cnccn3c2NC2CCCC2)cc1	0	62*	97	17	-1
Cc1cc(Cl)ccc1-n1c(-c2cccnc2)n[nH]c1=S	-6	78*	102	3	-2
CCNC(=O)COc1ccc(CC)cc1	-2	-2	95	-5	-3
Cc1cc(S(=O)(=O)NC(C)c2nnc3ccccn23)ccc1Br (stereo not drawn)	·	·	112	-10	·
CCc1nnc(NCC(=O)N2CCc3ccccc32)s1	-3	69*	92	-5	-5
COc1ccc(C2(CNC(=O)Cc3ccccc3)CCCC2)cc1OC	-2	65*	100	-11	-3
CCC1=[N+](CC(=O)c2ccc(C)cc2)CCn2c(C)ccc21	-2	-6	94	8	-1
OCn1c2ccccc2c2ccccc21	-2	20	97	3	-2
